Assay outcomes from PubChem.
TRPN1 ag = zebrafish TRPN1 channel agonists, primary screen, cell-based, HEK293, calcium fluorescence. 220,000 tested, 0.18% active. HEK293 zebrafish TRPN1-YFP, Fluo-8 calcium fluorescence; 100% = response to 87 µM carbachol. activation, % at 3 µM. transient receptor potential cation channel N1 (TRPN1/NompC), Danio rerio. AID 1424, 2008;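 active = activation above its plate's cutoff, the mean activation of test wells on that plate plus 3 SD, cut at about 19% in these data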
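Material: zebrafish TRPN1-YFP in HEK293 cells; Doses: single test compound dose, 3 µM nominal, 0.3% DMSO; Timing: dye loading 1 h at 37 °C, then 30 min room temperature; Technique: intracellular calcium fluorescence with Fluo-8; Benchmarks: high carbachol 87 µM, low DMSO alone.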
TRPML3 ag = human TRPML3 channel agonists, primary screen, cell-based, HEK293 TRPML3-YFP, Fluo-8 calcium fluorescence, 3 µM; Mucolipin-3 (Homo sapiens), Q8TDD5; 100% = the carbachol control signal; activation, % at 3 µM; 220,000 tested, 0.29% active;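 active = activation above its plate's cutoff, the mean activation of the plate's test wells plus 3 SD, cut at about 12% in these data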
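system = HEK293 cells stably carrying human TRPML3-YFP | doses = one concentration, 3 µM nominal, 0.3% DMSO | timing = dye loading 1 h 37 °C then 30 min ambient, 125 s read | detection = Fluo-8 calcium dye fluorescence, ex 470-495, em 515-575 nm | benchmarks = high control carbachol 87 µM, low control DMSO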
LANA-H2A inh = blockers of LANA interaction with H2A/H2B – biochemical, FP readout, HTS, primary screen. inhibition, % (test concentration not listed). AID 2629, 2010. 320,000 tested, 0.6% active. Protein LANA1 (Human herpesvirus 8 type P (isolate GK18)), Q9QR71. cell-free LANA-H2A/H2B peptide, fluorescence polarization; in the data active = inhibition mostly above about 10%, no sharp cut-off; inactive = mostly below about 6.7%
Target sequence (Q9QR71 whole entry, looked up): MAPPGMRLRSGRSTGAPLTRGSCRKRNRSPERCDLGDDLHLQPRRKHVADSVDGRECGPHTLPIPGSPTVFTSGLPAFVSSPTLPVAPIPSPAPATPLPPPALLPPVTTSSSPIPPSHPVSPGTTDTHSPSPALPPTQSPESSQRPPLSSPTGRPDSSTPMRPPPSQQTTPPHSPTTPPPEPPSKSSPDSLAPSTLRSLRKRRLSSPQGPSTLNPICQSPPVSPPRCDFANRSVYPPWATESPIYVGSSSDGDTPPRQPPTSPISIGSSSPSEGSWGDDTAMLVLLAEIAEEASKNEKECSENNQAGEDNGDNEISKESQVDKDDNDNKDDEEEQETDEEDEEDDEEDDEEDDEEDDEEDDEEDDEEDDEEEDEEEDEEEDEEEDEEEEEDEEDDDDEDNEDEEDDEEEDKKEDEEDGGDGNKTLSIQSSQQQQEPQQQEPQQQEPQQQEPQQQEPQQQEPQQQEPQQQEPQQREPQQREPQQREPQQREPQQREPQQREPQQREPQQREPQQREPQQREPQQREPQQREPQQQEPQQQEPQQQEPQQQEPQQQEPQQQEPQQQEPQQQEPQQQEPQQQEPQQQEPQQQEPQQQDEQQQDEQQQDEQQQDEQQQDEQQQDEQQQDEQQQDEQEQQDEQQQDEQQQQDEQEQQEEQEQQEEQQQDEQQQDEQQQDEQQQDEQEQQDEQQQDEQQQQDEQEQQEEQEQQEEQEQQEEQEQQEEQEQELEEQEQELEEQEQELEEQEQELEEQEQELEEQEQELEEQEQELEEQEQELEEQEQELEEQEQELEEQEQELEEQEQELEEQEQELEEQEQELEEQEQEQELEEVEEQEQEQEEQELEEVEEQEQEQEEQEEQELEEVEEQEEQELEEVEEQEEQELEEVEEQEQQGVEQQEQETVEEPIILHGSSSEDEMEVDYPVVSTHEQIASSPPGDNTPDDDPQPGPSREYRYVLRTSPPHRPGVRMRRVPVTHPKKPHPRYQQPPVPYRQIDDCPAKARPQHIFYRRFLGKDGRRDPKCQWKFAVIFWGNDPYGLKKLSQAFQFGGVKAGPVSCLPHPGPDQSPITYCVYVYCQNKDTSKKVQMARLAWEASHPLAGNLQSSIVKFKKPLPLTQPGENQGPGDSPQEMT
TAAR1 antag = human TAAR1 antagonists, primary screen, Fluo-8 calcium fluorescence, CHO RD-HGA16 cells. Trace amine-associated receptor 1 (Homo sapiens), Q96RJ0. antagonist. inhibition, % at 3 µM. 360,000 tested, 1.5% active;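 active = inhibition above a per-plate cutoff, the mean inhibition of test compounds on that plate plus 3 SD, cut at about 49% in these data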
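System: CHO RD-HGA16 cells bearing hTAAR1. Reagent: EC80 β-phenethylamine stimulus. Schedule: seeding 17-24 h prior, 75-min 37 °C, 30-min RT dye loading. Signal: Fluo-8 intracellular calcium dye fluorescence, real-time kinetic reads. Read-out: % inhibition from peak post-agonist over basal fluorescence ratio. Benchmarks: vehicle wells and EC80 agonist wells. Replicates: n of 1.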
GPR7 antagonist = GPR7 receptor antagonists, primary screen, cell-based, fluorescence, single concentration. Neuropeptides B/W receptor type 1 (Homo sapiens), P48145. GPR7-expressing cells, fluorescence antagonist assay. inhibition, % at 4.4 µM. 290,000 tested, 1.1% active. AID 1861, 2009; in the data active = inhibition above about 16%, passing the limit was not always enough;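 also: cells stimulated with the agonist NPW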
TAAR1 agonist = human TAAR1 agonists, primary screen, Fluo-8 calcium fluorescence, CHO RD-HGA16 cells; Trace amine-associated receptor 1 (Homo sapiens), Q96RJ0; vehicle wells 0%, saturating PEA agonist 100%; activation, % at 3 µM; 360,000 tested, 0.99% active;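 active = activation above the mean activation of all test compounds in the run plus 3 SD, cut at about 38% in these data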
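Signal – calcium-sensitive Fluo-8 signal, excitation 470-495, emission 515-575 nm · System – RD-HGA16 (CHO) cells co-expressing Gα16 and hTAAR1 · Incubation – 17-24 h seeding, 75 min 37 °C dye, 30 min RT · Compound dosing – 3 µM single concentration · Repeats – no replicates (n 1)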
nonsel antag count = nonselective antagonists in TAAR1 counter-screen cells, counter-screen for hTAAR1 antagonist project, cell-based, fluorescence, calcium; shares compounds with TAAR1 antag; 2,400 tested, 77% active; AID 651780, 2012; inhibition, % at 3 µM; counterscreen cell line, antagonist mode; in the data active = inhibition above about 22%;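 also: CHO-Ga16 host cells stimulated with ATP at an EC80 level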
TAAR1 antag conf = human TAAR1 antagonists, retest of hits, confirmation, cell-based, fluorescence; shares compounds with TAAR1 antag; TAAR1-expressing cells, fluorescence antagonist read-out; inhibition, % at 3 µM; 2,400 tested, 40% active; AID 651785, 2012; in the data active = inhibition above about 49%;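 also: CHO-Ga16 host cells challenged with agonist PEA near its EC80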
Ga16 ag counter = calcium activation in Ga16-expressing cells, counter-screen for TAAR1 antagonist project, cell-based, fluorescence; agonist counterscreen; 2,400 tested, 18% active; AID 651953, 2012; activation, % at 3 µM; shares compounds with TAAR1 antag; in the data active = activation above about 12%
TAAR1 ag count = TAAR1 activation by candidate antagonists – cell-based, fluorescence, counter-screen for TAAR1 antagonist project. 2,400 tested, 2% active. shares compounds with TAAR1 antag. AID 651955, 2012. hTAAR1 cell line, agonist mode. activation, % at 3 µM; in the data active = activation above about 37%;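 also: CHO cells stably expressing TAAR1 with calcium dye readout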
Numbers stand for hits; n = inactive; x = not tested or not shown; ! = repeats disagree. Rows were chosen to be rich in hits. Some 3.4% of all compounds tested hit in one or more screens of this group.

SMILES	TRPN1 ag	TRPML3 ag	LANA-H2A inh	TAAR1 antag	GPR7 antagonist	TAAR1 agonist	nonsel antag count	TAAR1 antag conf	Ga16 ag counter	TAAR1 ag count
CCCCNc1c(-c2ccc(SC3CCCCC3)c(OC)c2)nc2ccc(C)cn12	x	x	n	74	x	n	36	n	n	n
Cc1cc(CNC(=O)c2cc(-c3ccccc3)nc3ccccc23)nn1C	n	n	n	52	n	n	24	n	n	n
O=C(NCCN1CCOCC1)c1ccccc1N1C(=O)[C@@H]2Cc3c([nH]c4ccccc34)C(c3ccc(F)cc3)N2C1=O (some centres undefined)	x	x	n	50	n	n	n	n	n	n
Cc1nc(-c2cccc(NC(=O)c3ccc(-n4cccn4)cc3)c2)cs1	x	x	n	63	x	n	22	n	n	n
CCn1c(=O)c(=O)[nH]c2cc(C(=O)NC3CC3)ccc21	n	n	n	n	n	n	x	x	x	x
Cc1ccc2sc(N(CCCN(C)C)C(=O)c3nc4ccccc4s3)nc2c1C	n	n	n	n	n	n	x	x	x	x
Cc1nc2ccccc2c2oc(C(=O)N3CCc4ccccc4C3)cc12	n	n	n	58	n	n	26	49	15	n
Cc1ccc([N+](=O)[O-])cc1NC(=O)CN(C1CCCCC1)S(=O)(=O)c1ccc(Cl)cc1	n	n	x	n	n	n	x	x	x	x
CCC(=O)/C=C1/Sc2ccccc2N1CC	n	n	n	n	n	n	x	x	x	x
COC(=O)c1ccc2nc(C3CCCCC3)c(Cc3ccccc3OC)n2c1	x	x	x	n	x	n	x	x	x	x
O=C(N/N=C/c1sc(=O)n(Cc2ccc(Br)cc2)c1Cl)c1ccco1	x	x	n	81.2	n	n	39.0	77.3	17.0	n
O=C(NC(=S)Nc1cc(Cl)ccc1Cl)c1ccco1	x	x	x	n	x	n	x	x	x	x
C[C@@H]1CN([C@H](C)CO)C(=O)CCCn2nncc2CO[C@@H]1CN(C)C(=O)Nc1ccc(N2CCCCC2)cc1	x	x	x	n	x	n	x	x	x	x
COc1ccc(OC)c(CN2CCCC(C(=O)N3CCCCC3)C2)c1 (centres undefined)	n	n	n	106	n	n	n	n	n	n
CCC(=O)N1CCN(c2ccc(-n3c(=O)ccc4cnc5ccc(-c6cnc7ccccc7c6)cc5c43)cc2C(F)(F)F)CC1	x	x	x	50	x	n	n	n	n	n
CC1CCN(CCCNC(=O)c2coc3nc4ccccc4nc23)CC1	n	n	n	n	n	n	x	x	x	x
COc1ccccc1CN(C)C(=O)c1cc(-c2cc(OC)c(OC)c(OC)c2)nc2ccccc12	x	x	n	61	n	n	35	54	n	n
O=C(N/N=C/c1cccc(OC(=O)c2cccc(Br)c2)c1)c1ccncc1	x	x	n	58	n	n	26	n	15	n
COc1cccc(CN2CC(C(=O)NCCc3ccccc3C(F)(F)F)CCC2=O)c1 (centres undefined)	x	x	n	n	n	n	x	x	x	x
CCCn1c(NC(=O)c2ccc(Cl)c(S(=O)(=O)N3CCCC3)c2)nc2ccccc21	n	n	n	57	n	n	38	n	n	n
CC1(C(=O)NCc2ccccc2)CSCC(=O)N1Cc1cccc(C(F)(F)F)c1 (centres undefined)	x	x	x	n	x	n	x	x	x	x
COc1ccc(-c2nc3ccc(C)cn3c2NCc2ccccc2)cc1SC1CCCCC1	x	x	n	x	x	x	x	x	x	x
Cc1csc(SCCn2c(N3CCN(c4ccccc4)CC3)nc3c2c(=O)[nH]c(=O)n3C)n1	n	n	n	54	n	n	n	n	n	n
CC(NC(=O)CN1C(=O)NC2(CCCCC2)C1=O)c1ccc(S(N)(=O)=O)cc1 (centres undefined)	x	x	x	n	x	n	x	x	x	x
Cc1noc(C)c1C(=O)Nc1nc(-c2ccc([N+](=O)[O-])cc2)cs1	x	x	n	57	n	n	37	n	n	n
SMILES	TRPN1 ag	TRPML3 ag	LANA-H2A inh	TAAR1 antag	GPR7 antagonist	TAAR1 agonist	nonsel antag count	TAAR1 antag conf	Ga16 ag counter	TAAR1 ag count
CC(C)(C)NC(=O)CCN(/N=C/c1ccccc1O)C1=NS(=O)(=O)c2ccccc21	x	x	n	59	n	n	25	n	12	n
COc1cc(/C=N/NC(=O)C2(O)c3ccccc3-c3ccccc32)ccc1O	n	n	n	n	n	n	x	x	x	x
C/C(=N\NC(=O)c1ccncc1)c1cccc(NC(=O)c2ccc(C(C)(C)C)cc2)c1	x	x	n	76	n	n	37	54	n	n
CCc1ccc(NC(=O)C(C)Sc2nnc(CN3CCCC3)o2)cc1 (centres undefined)	x	x	n	n	x	n	x	x	x	x
N#CC(C#N)=Cc1cc2ccccc2nc1N1CCOCC1	n	n	n	n	n	n	x	x	x	x
Cc1cccc(N2Cc3ccc(Br)cc3C2)c1	x	x	n	n	x	n	x	x	x	x
C[C@@H]1CN([C@H](C)CO)C(=O)CCCn2nncc2CO[C@@H]1CN(C)C(=O)Nc1ccccc1	x	x	x	n	x	n	x	x	x	x
Clc1ccc(OCc2nnc(SCc3nc4ccccc4[nH]3)n2Cc2ccco2)cc1	n	n	n	50	n	n	45	54	14	n
Cc1nn(C(=O)CCC(=O)NCc2cccc(F)c2)c2ccccc12	x	x	n	n	n	n	x	x	x	x
Cc1c([N+](=O)[O-])cc(C(=O)Nc2ccc(Cc3ccncc3)cc2)cc1[N+](=O)[O-]	n	n	n	88	n	n	31	91	n	n
Cc1ccc(OCC(=O)Nc2sc3c(c2C#N)CCC3)cc1	n	n	n	51	n	n	n	n	n	n
COc1ccc(/C=C2\CN(Cc3ccccc3)C/C(=C\c3ccc(OC)c(O)c3)C2=O)cc1O	x	x	n	70.6	n	n	29.0	50.6	n	n
CC(C)=CCC[C@H](C)C[C@@H]1Cc2[nH][nH]c(=O)c2[C@@H](c2ccc(F)cc2)O1	x	x	x	n	x	n	x	x	x	x
